Consider eight molecules from ChEMBL document CHEMBL1146533, “Antimicrobial and antiparasitic (+)-trans-hexahydrodibenzopyrans and analogues from Machaerium multiflorum” (J Nat Prod, 2003).

In series [1] the test system is Candida albicans. Kind of series: Antimicrobial activity against Candida albicans ATCC 90028 by modified NCCLS method. Type of series: functional, organism-based.
In the next series the test system is Cryptococcus neoformans. Put plainly: Antimicrobial activity against Cryptococcus neoformans ATCC 90113 by modified NCCLS method. It counts as functional, organism-based.
The subject of series [2] is Staphylococcus aureus. Put plainly: Antimicrobial activity against Staphylococcus aureus ATCC 29213 by modified NCCLS method. It counts as functional, organism-based.
Series [3] deals with Staphylococcus aureus. Kind of series: Antimicrobial activity against methicillin-resistant Staphylococcus aureus ATCC 43300 by modified NCCLS method. Type of series: functional, organism-based.
Series [4] has as its system Mycobacterium intracellulare. Put plainly: Antimicrobial activity against Mycobacterium intracellular by Alamar blue assay. Type of series: functional, organism-based.
Series [5] concerns Aspergillus fumigatus. Put plainly: Antimicrobial activity against Aspergillus fumigatus ATCC 90906 by modified NCCLS method. It counts as functional, organism-based.
The test system of series [6] is Candida albicans. Kind of series: Antifungal activity against Candida albicans ATCC 90028 at 50 ug/mL by modified NCCLS method. Type of series: functional, organism-based.
The test system of series [7] is Mycobacterium intracellulare. Kind of series: Antimicrobial activity against Mycobacterium intracellular at 50 ug/mL by Alamar blue assay. It counts as functional. In general terms: Resazurin is reduced to fluorescent resorufin, in cell work by metabolically active cells.
The test system of series [8] is Aspergillus fumigatus. Kind of series: Antimicrobial activity against Aspergillus fumigatus ATCC 90906 at 50 ug/mL by modified NCCLS method. Type of series: functional, organism-based.
The test system of series [9] is Plasmodium falciparum. Put plainly: Antimalarial activity against chloroquine-resistant Plasmodium falciparum W2. It counts as functional, organism-based.
Series [10] can be described thus: Selectivity index, ratio of IC50 for african green monkey (Cercopithecus aethiops) Vero cells to IC50 for chloroquine-sensitive Plasmodium falciparum W2. Type of series: toxicity, cell-based. The note with it: read-out: Ratio IC50. Summed up:
(§1)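 Selectivity index calculated as IC50 in Vero cells divided by IC50 against P. falciparum.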

Series [11] deals with Plasmodium falciparum. Kind of series: Antimalarial activity against chloroquine-sensitive Plasmodium falciparum D6. It counts as functional, organism-based.
A short description of series [12]: Selectivity index, ratio of IC50 for african green monkey (Cercopithecus aethiops) Vero cells to IC50 for chloroquine-sensitive Plasmodium falciparum D6. Type of series: toxicity, cell-based. The note with it: read-out: Ratio IC50. In a few lines:
as §1

The test system of the next series is Leishmania donovani. Put plainly: Antileishmanial activity against Leishmania donovani promastigotes after 72 hrs. It counts as functional, organism-based.
The test system of the next series is Vero. Kind of series: Cytotoxicity against african green monkey Vero cells at 4.7 ug/mL. Type of series: cell-based. The note with it: chlorocebus sabaeus.

In brackets after ≈: the same amount, converted by molar mass. Activity calls are given as the source filed them.

For orientation: IC50 means the concentration that gives 50% inhibition. The MIC is the lowest concentration that inhibits growth of the organism. Broadly, the MBC is the smallest concentration meeting the test's criterion for killing. With `C=C(C)[C@H]1CC[C@H](C)C[C@@H]1c1c(O)cc(/C=C/c2ccccc2)cc1O` [MACHAERIDIOL A], the IC50 with Candida albicans [1] was found to be 3.5 µg/mL (≈ 10 µM); with Cryptococcus neoformans, 15 µg/mL (≈ 43 µM); with Staphylococcus aureus [2], 1 µg/mL (≈ 2.87 µM); in the series on Staphylococcus aureus [3], 1 µg/mL (≈ 2.87 µM); in series [4] it was 7 µg/mL (≈ 20.1 µM). Moreover, the MIC was determined as 50 µg/mL (≈ 143 µM) in the series on Candida albicans [1]; 1.56 µg/mL (≈ 4.48 µM) with Staphylococcus aureus [2]; 1.56 µg/mL (≈ 4.48 µM) against Staphylococcus aureus [3]; 12.5 µg/mL (≈ 35.9 µM) in series [4]; 12.5 µg/mL (≈ 35.9 µM) against Aspergillus fumigatus [5]. Besides, the result in the series with Cryptococcus neoformans, with Candida albicans [6] and with Aspergillus fumigatus [8] was inactive. Also, the MBC against Staphylococcus aureus [2] was 3.13 µg/mL (≈ 8.98 µM); with Staphylococcus aureus [3] it was 3.13 µg/mL (≈ 8.98 µM); in series [7] it was 50 µg/mL (≈ 143 µM).

Take `C[C@@H]1C[C@@H]2c3c(O)cc(-c4cc5ccccc5o4)cc3OC(C)(C)[C@H]2C[C@H]1O` [MACHAERIOL D]: the result (in the series on Candida albicans [1]; in the series on Cryptococcus neoformans; in the series with Staphylococcus aureus [3]; in series [4]; in the series with Aspergillus fumigatus [5]) was inactive. Further, the IC50 in the series on Staphylococcus aureus [2] worked out at 25 µg/mL (≈ 66.1 µM); in the series on Staphylococcus aureus [3], 30 µg/mL (≈ 79.3 µM). Moreover, the MIC in the series with Staphylococcus aureus [2] came to 50 µg/mL (≈ 132 µM).

A word on the IC90: it is the point of the concentration-response curve where the effect stands at 90%. As to `C[C@H]1CC[C@H]2[C@H](C1)c1c(O)cc(/C=C/c3ccccc3O)cc1OC2(C)C` [MACHAERIOL C], the IC50 with Plasmodium falciparum [9] is 3.7 µg/mL (≈ 10.2 µM); in the series with Candida albicans [1] it was 20 µg/mL (≈ 54.9 µM); in the series on Cryptococcus neoformans it was 40 µg/mL (≈ 110 µM); in the series with Staphylococcus aureus [2], 0.65 µg/mL (≈ 1.78 µM); in the series on Staphylococcus aureus [3], 0.7 µg/mL (≈ 1.92 µM); in series [4], 20 µg/mL (≈ 54.9 µM). Besides, the IC50 in the series on Plasmodium falciparum [11] was 3 µg/mL (≈ 8.23 µM); in the series with Leishmania donovani it was 6 µg/mL (≈ 16.5 µM). Moreover, the values for the selectivity ratio in series [10] and in series [12] were 1.3 and 1.6, respectively. Further, the minimum bactericidal concentration (MBC) is 6.25 µg/mL (≈ 17.1 µM) against Staphylococcus aureus [2] and 12.5 µg/mL (≈ 34.3 µM) against Staphylococcus aureus [3]. For the same molecule, the minimal inhibitory concentration (MIC) against Staphylococcus aureus [2] worked out at 1.56 µg/mL (≈ 4.28 µM); in the series on Staphylococcus aureus [3] it was 1.56 µg/mL (≈ 4.28 µM); against Aspergillus fumigatus [5], 100 µg/mL (≈ 274 µM). Further, the result with Aspergillus fumigatus [8] was inactive. Moreover, the IC90 in the series with Leishmania donovani came out at 12 µg/mL (≈ 32.9 µM). The Activity result in the series with Vero is given as “Non-toxic”.

On to `O=C(O)c1cn(C2CC2)c2cc(N3CCNCC3)c(F)cc2c1=O` [CIPROFLOXACIN], for which, in the series with Staphylococcus aureus [2], the IC50 was determined as 0.15 µg/mL (≈ 0.453 µM). In the series on Staphylococcus aureus [3], this molecule had an MBC of 0.31 µg/mL (≈ 0.936 µM) and an MIC of 0.31 µg/mL (≈ 0.936 µM). Further, in series [4], the IC50 came out at 0.45 µg/mL (≈ 1.36 µM) and the MIC worked out at 0.63 µg/mL (≈ 1.9 µM).

For `N=C(N)c1ccc(OCCCCCOc2ccc(C(=N)N)cc2)cc1` [PENTAMIDINE], in the series with Leishmania donovani, the IC50 was 0.42 µg/mL (≈ 1.23 µM) and the IC90 worked out at 1.5 µg/mL (≈ 4.41 µM).

In the case of `C=C(C)[C@H]1CC[C@H](C)C[C@@H]1c1c(O)cc(-c2cc3ccccc3o2)cc1O` [MACHAERIDIOL C], the IC50 in the series on Plasmodium falciparum [9] worked out at 2.5 µg/mL (≈ 6.9 µM); in the series with Candida albicans [1], 45 µg/mL (≈ 124 µM); in the series on Cryptococcus neoformans, 25 µg/mL (≈ 69 µM); in the series on Staphylococcus aureus [2], 3 µg/mL (≈ 8.28 µM); with Staphylococcus aureus [3] it was 3.5 µg/mL (≈ 9.66 µM); in series [4], 10 µg/mL (≈ 27.6 µM). The IC50 turned out to be 3.3 µg/mL (≈ 9.1 µM) in the series on Plasmodium falciparum [11] and 3 µg/mL (≈ 8.28 µM) in the series on Leishmania donovani. In addition, the figures for the selectivity ratio in [10] and in series [12] were above 1.9 and above 1.4, respectively. In addition, the MBC against Staphylococcus aureus [2] and against Staphylococcus aureus [3] was 12.5 µg/mL (≈ 34.5 µM) each time. The MIC is 6.25 µg/mL (≈ 17.2 µM) with Staphylococcus aureus [2], 6.25 µg/mL (≈ 17.2 µM) against Staphylococcus aureus [3] and 25 µg/mL (≈ 69 µM) in series [4]. For the same molecule, the outcome (in the series with Aspergillus fumigatus [5]; in series [7]) was inactive. In the series on Leishmania donovani, this molecule came in with an IC90 of 10 µg/mL (≈ 27.6 µM). For the same molecule, the Activity result with Vero was “Non-toxic”.

Turning to `C[C@@H]1[C@H](O)[C@@H](C)/C=C/C=C/C=C/C=C/C=C/C=C/C=C/[C@H](O[C@@H]2O[C@H](C)[C@@H](O)[C@H](N)[C@@H]2O)C[C@@H]2O[C@](O)(C[C@@H](O)C[C@@H](O)[C@H](O)CC[C@@H](O)C[C@@H](O)CC(=O)O[C@H]1C)C[C@H](O)[C@H]2C(=O)O` [AMPHOTERICIN B], the MIC amounted to 0.31 µg/mL (≈ 0.335 µM) against Candida albicans [1], 0.63 µg/mL (≈ 0.682 µM) with Cryptococcus neoformans and 1.25 µg/mL (≈ 1.35 µM) with Aspergillus fumigatus [5].

For `C=C(C)[C@H]1CC[C@H](C)C[C@@H]1c1c(O)cc(/C=C/c2ccccc2O)cc1O` [MACHAERIDIOL B], the half-inhibitory concentration (IC50) turned out to be 0.22 µg/mL (≈ 0.604 µM) in the series with Plasmodium falciparum [9]; 2 µg/mL (≈ 5.49 µM) in the series with Candida albicans [1]; 3.5 µg/mL (≈ 9.6 µM) with Cryptococcus neoformans; 2.6 µg/mL (≈ 7.13 µM) in the series with Staphylococcus aureus [2]; 2 µg/mL (≈ 5.49 µM) with Staphylococcus aureus [3]; 0.64 µg/mL (≈ 1.76 µM) in the series with Plasmodium falciparum [11]. The molecule also had a 50% inhibitory concentration (IC50) with Leishmania donovani of 0.9 µg/mL (≈ 2.47 µM). The selectivity ratio was above 22 in series [10] and above 7.4 in series [12]. The MIC in the series with Candida albicans [1] amounted to 6.25 µg/mL (≈ 17.1 µM); against Staphylococcus aureus [2], 6.25 µg/mL (≈ 17.1 µM); in the series with Staphylococcus aureus [3], 6.25 µg/mL (≈ 17.1 µM); with Aspergillus fumigatus [5], 10 µg/mL (≈ 27.4 µM). Also, the MBC in the series on Staphylococcus aureus [2] and with Staphylococcus aureus [3] was 6.25 µg/mL (≈ 17.1 µM) in each case. Besides, the result (in [4]; in the series with Candida albicans [6]; with Aspergillus fumigatus [8]) was inactive. Further, the IC90 in the series on Leishmania donovani is 8 µg/mL (≈ 21.9 µM). In the series with Vero, the Activity result is “Non-toxic”.
